Experimental data taken from ChEMBL document CHEMBL3045055, “Synthesis and antifungal activities of carabrol ester derivatives” (J Agric Food Chem, 2012).
Values after ≈ are worked out from the molar mass of the structure shown.

System: Colletotrichum lagenaria
Experiment: Antifungal activity against Colletotrichum lagenaria assessed as inhibition of spore germination at 24 +/- 1 degC for 8 hr (plant disease: on leaf and fruit)
Assay type: functional, organism-based
Outline: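 C. lagenarium isolate (Accession No. 36199, Agricultural Culture Collection of China) grown 2 weeks at 25 ± 1 °C on PDA. Conidia flooded off with sterile water, filtered through cheesecloth, and suspended in water with 0.1% (v/v) Tween 20 at 1.0 × 10^6 spore/mL by hemocytometer. Samples dissolved in methanol, diluted with sterile water to test solutions; spore germination inhibition read, IC50 derived.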

SMILES | IC50 [µg/mL]
C=C1C(=O)O[C@@H]2C[C@]3(C)C(CCC(C)OC(=O)/C=C/c4ccc(OC)c(OC)c4)[C@@H]3C[C@H]12 (some centres undefined) | 25.1 (≈ 56.9 µM)
C=C1C(=O)O[C@@H]2C[C@]3(C)C(CCC(C)OC(=O)c4cnc(C)cn4)[C@@H]3C[C@H]12 (some centres undefined) | 20.5 (≈ 55.3 µM)
C=C1C(=O)O[C@@H]2C[C@]3(C)C(CCC(C)OC(=O)CCCCCCCCCCC)[C@@H]3C[C@H]12 (some centres undefined) [CARABRYL LAURATE] | 33.6 (≈ 77.7 µM)
C=C1C(=O)O[C@@H]2C[C@]3(C)C(CCC(C)OC(=O)c4ccc(OC)cc4)[C@@H]3C[C@H]12 (some centres undefined) [CARABRYL 4-METHOXYBENZOATE] | 47.5 (≈ 123 µM)
C=C1C(=O)O[C@@H]2C[C@]3(C)C(CCC(C)OC(=O)c4ccc(F)cc4)[C@@H]3C[C@H]12 (some centres undefined) [CARABRYL 4-FLUOROBENZOATE] | 21.2 (≈ 57 µM)
C=C1C(=O)O[C@@H]2C[C@]3(C)C(CCC(C)OC(=O)/C=C/c4ccc([N+](=O)[O-])cc4)[C@@H]3C[C@H]12 (some centres undefined) | 22.8 (≈ 53.7 µM)
C=C1C(=O)O[C@@H]2C[C@]3(C)C(CCC(C)OC(=O)c4cccnc4Cl)[C@@H]3C[C@H]12 (some centres undefined) [CARABRYL 2-CHLORONICOTINATE] | 4.62 (≈ 11.8 µM)
C=C1C(=O)O[C@@H]2C[C@]3(C)C(CCC(C)OC(=O)c4ccc(I)cc4)[C@@H]3C[C@H]12 (some centres undefined) [CARABRYL 4-IODOBENZOATE] | 33.5 (≈ 69.7 µM)
C=C1C(=O)O[C@@H]2C[C@]3(C)C(CCC(C)OC(=O)c4cccc(Cl)c4)[C@@H]3C[C@H]12 (some centres undefined) [CARABRYL 3-CHLOROBENZOATE] | 26.7 (≈ 68.7 µM)
N#Cc1c(Cl)c(Cl)c(Cl)c(C#N)c1Cl [CHLOROTHALONIL] | 0.87 (≈ 3.27 µM)
C=C1C(=O)O[C@@H]2C[C@]3(C)C(CCC(C)OC(=O)c4ccccc4I)[C@@H]3C[C@H]12 (some centres undefined) [CARABRYL 2-IODOBENZOATE] | 39 (≈ 81.3 µM)
C=C1C(=O)O[C@@H]2C[C@]3(C)C(CCC(C)OC(=O)c4ccc(Br)cc4)[C@@H]3C[C@H]12 (some centres undefined) [CARABRYL 4-BROMOBENZOATE] | 31.3 (≈ 72.2 µM)
C=C1C(=O)O[C@@H]2C[C@]3(C)C(CCC(C)OC(C)=O)[C@@H]3C[C@H]12 (some centres undefined) [CARABRYL ACETATE] | 10.8
C=C1C(=O)O[C@@H]2C[C@]3(C)C(CCC(C)OC(=O)c4ccccc4OCC)[C@@H]3C[C@H]12 (some centres undefined) [CARABRYL 2-ETHOXYBENZOATE] | 41.6 (≈ 104 µM)
C=C1C(=O)O[C@@H]2C[C@]3(C)C(CCC(C)OC(=O)c4ccncc4)[C@@H]3C[C@H]12 (some centres undefined) [CARABRYL ISONICOTINATE] | 4.31 (≈ 12.1 µM)
C=C1C(=O)O[C@@H]2C[C@]3(C)C(CCC(C)OC(=O)c4cccnc4)[C@@H]3C[C@H]12 (some centres undefined) [CARABRYL NICOTINATE] | 8.26 (≈ 23.2 µM)
C=C1C(=O)O[C@@H]2C[C@]3(C)C(CCC(C)OC(=O)CCC)[C@@H]3C[C@H]12 (some centres undefined) [CARABRYL N-BUTYRATE] | 20.8 (≈ 65 µM)
C=C1C(=O)O[C@@H]2C[C@]3(C)C(CCC(C)OC(=O)CC)[C@@H]3C[C@H]12 (some centres undefined) [CARABRYL PROPANOATE] | 23.3 (≈ 76 µM)
C=C1C(=O)O[C@@H]2C[C@]3(C)C(CCC(C)OC(=O)CCc4ccccc4)[C@@H]3C[C@H]12 (some centres undefined) [CARABRYL 3-PHENYLPROPANOATE] | 13.2 (≈ 34.6 µM)
C=C1C(=O)O[C@@H]2C[C@]3(C)C(CCC(C)OC(=O)c4cccs4)[C@@H]3C[C@H]12 (some centres undefined) [CARABRYL 2-THIOPHENECARBOXYLATE] | 30.8 (≈ 85.5 µM)

SMILES | IC50 [µg/mL]
C=C1C(=O)O[C@@H]2C[C@]3(C)C(CCC(C)OC(=O)c4ccc(C#N)cc4)[C@@H]3C[C@H]12 (some centres undefined) [CARABRYL 4-CYANOBENZOATE] | 2.7 (≈ 7.12 µM)
C=C1C(=O)O[C@@H]2C[C@]3(C)C(CCC(C)OC(=O)c4cccc(OC)c4)[C@@H]3C[C@H]12 (some centres undefined) [CARABRYL 3-METHOXYBENZOATE] | 49.4 (≈ 129 µM)
C=C1C(=O)O[C@@H]2C[C@]3(C)C(CCC(C)OC(=O)c4ccc(C(C)C)cc4)[C@@H]3C[C@H]12 (some centres undefined) [CARABRYL 4-ISOPROPYLBENZOATE] | 2.82 (≈ 7.11 µM)
C=C1C(=O)O[C@@H]2C[C@]3(C)C(CCC(C)OC(=O)Cc4cccc5ccccc45)[C@@H]3C[C@H]12 (stereo partly drawn) [CARABRYL ALPHA-NAPHTHYLACETATE] | 30.3 (≈ 72.3 µM)
C=C1C(=O)O[C@@H]2C[C@]3(C)C(CCC(C)OC(=O)c4ccccc4C)[C@@H]3C[C@H]12 (some centres undefined) [CARABRYL 2-METHYLBENZOATE] | 52.3 (≈ 142 µM)
C=C1C(=O)O[C@@H]2C[C@]3(C)C(CCC(C)OC(=O)c4cccc(F)c4)[C@@H]3C[C@H]12 (some centres undefined) [CARABRYL 3-FLUOROBENZOATE] | 30.4 (≈ 81.7 µM)
C=C1C(=O)O[C@@H]2C[C@]3(C)C(CCC(C)OC(=O)c4cccc5ccccc45)[C@@H]3C[C@H]12 (stereo partly drawn) [CARABRYL ALPHA-NAPHTHYLCARBOXYLATE] | 23.3 (≈ 57.6 µM)
C=C1C(=O)O[C@@H]2C[C@]3(C)C(CCC(C)OC(=O)c4ccc(Cl)cc4)[C@@H]3C[C@H]12 (some centres undefined) [CARABRYL 4-CHLOROBENZOATE] | 31.8 (≈ 81.8 µM)
C=C1C(=O)O[C@@H]2C[C@]3(C)C(CCC(C)OC(=O)c4ccccc4Br)[C@@H]3C[C@H]12 (some centres undefined) [CARABRYL 2-BROMOBENZOATE] | 29.2 (≈ 67.3 µM)
C=C1C(=O)O[C@@H]2C[C@]3(C)C(CCC(C)OC(=O)c4ccccc4OC)[C@@H]3C[C@H]12 (some centres undefined) [CARABRYL 2-METHOXYBENZOATE] | 46.1 (≈ 120 µM)
C=C1C(=O)O[C@@H]2C[C@]3(C)C(CCC(C)OC(=O)c4cccc(OC)c4OC)[C@@H]3C[C@H]12 (some centres undefined) [CARABRYL 2,3-DIMETHOXYBENZOATE] | 35.8 (≈ 86.3 µM)
C=C1C(=O)O[C@@H]2C[C@]3(C)C(CCC(C)OC(=O)CCc4c[nH]c5ccccc45)[C@@H]3C[C@H]12 (some centres undefined) [CARABRYL 3-INDOLEPROPIONATE] | 12.8 (≈ 30.4 µM)
C=C1C(=O)O[C@@H]2C[C@]3(C)C(CCC(C)OC(=O)c4ccc(OC)c(OC)c4)[C@@H]3C[C@H]12 (some centres undefined) [CARABRYL 3,4-DIMETHOXYBENZOATE] | 33 (≈ 79.5 µM)
C=C1C(=O)O[C@@H]2C[C@]3(C)C(CCC(C)OC(=O)Cc4ccc(Br)cc4)[C@@H]3C[C@H]12 (some centres undefined) [CARABRYL 4-BROMOPHENYLACETATE] | 44.4 (≈ 99.3 µM)
C=C1C(=O)O[C@@H]2C[C@]3(C)C(CCC(C)OC(=O)CCCC)[C@@H]3C[C@H]12 (some centres undefined) [CARABRYL N-PENTANOATE] | 31.2 (≈ 93.3 µM)
C=C1C(=O)O[C@@H]2C[C@]3(C)C(CCC(C)OC(=O)/C=C/C=C/C)[C@@H]3C[C@H]12 (some centres undefined) [CARABRYL 2,4-HEXADIENOATE] | 8.41 (≈ 24.4 µM)
C=C1C(=O)O[C@@H]2C[C@]3(C)C(CCC(C)OC(=O)CCl)[C@@H]3C[C@H]12 (some centres undefined) [CARABRYL CHLOROACETATE] | 4.51 (≈ 13.8 µM)
C=C1C(=O)O[C@@H]2C[C@]3(C)C(CCC(C)OC(=O)/C=C/c4ccccc4)[C@@H]3C[C@H]12 (some centres undefined) [CARABRYL 3-PHENYLACRYLATE] | 33.2 (≈ 87.3 µM)
C=C1C(=O)O[C@@H]2C[C@]3(C)C(CCC(C)OC(=O)c4cccc(Br)c4)[C@@H]3C[C@H]12 (some centres undefined) [CARABRYL 3-BROMOBENZOATE] | 36.7 (≈ 84.7 µM)
